Only some compounds are listed: those with a hit (about 1.5% of all), similar ones and a draw of the others.
CSN deneddyl inh: blocks human CSN-mediated cullin deneddylation; Q92905; Purified CSN, SCF-Nedd8-OG deneddylation, fluorescence polarization; inhibition, % at 12.5 µM; 360,000 tested, 0.38% active; AID 651999;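 active means pattern-corrected inhibition above about 35%, with an unprinted fluorescence ratio check between 0.5 and 1.5, limit read from the data, passing the limit was not always enough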;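 further: 0% = enzyme with substrate and 100% = substrate without enzyme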
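Test system: Human Csn5 produced in HEK293T cells | Compound: 12.5 µM single point | Times: 90 min, room temperature | Signal: Fluorescence polarization readout | Read-out basis: % inhibition of substrate cleavage by Csn5 | Controls: no-enzyme wells high, enzyme-with-substrate wells low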
HNF4A DNA FP: change in binding of human HNF4 alpha to DNA | P41235 | activity change, % at 10 µM | AID 1224865 | 360,000 tested, 0.3% active | HNF4a-FITC DNA binding, fluorescence polarization, 1 h; in the data active means activity change above about 30%, passing the limit was not always enough
TPT1 inh: C. albicans TPT1 enzyme inhibition. recombinant caTPT1, FP RNA substrate dephosphorylation. inhibition, % at 5 µM. 300,000 tested, 0.81% active. AID 1962;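 active means inhibition above the mean of all tested compounds plus 3 SD, set per screening campaign, cut at about 24% in these data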;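 further: plate controls were DMSO alone for no effect and ferristatin control at 100 nM for full effect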
Rpn11 inh: Rpn11 (human) deubiquitinase inhibition; AID 588493; 360,000 tested, 0.59% active; inhibition, % at 20 µM; human 26S proteasome, Ub4-pepOG fluorescence polarization; 20S core pre-blocked with epoxomicin;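 active means inhibition at 20 µM, scaled to each plate's controls, above about 33%, limit read from the data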
Rpn11 confirm: Rpn11 inhibition confirmation, single concentration | shares compounds with Rpn11 inh | purified human 26S proteasome, Ub4-pepOG fluorescence polarization; proteasome pretreated with epoxomicin | inhibition, % at 20 µM | 1,900 tested, 29% active
MMP-2 counter-1: blocks human MMP-2, flagging nonselective RPN11 hits; inhibition, % at 20 µM; 1,900 tested, 4% active; recombinant MMP-2, FRET peptide cleavage fluorescence; AID 602330; shares compounds with Rpn11 inh;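 further: human MMP-2 activated beforehand with APMA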
Thrombin FP: counter-screen for RPN11 inhibitors: inhibition of bovine thrombin. shares compounds with Rpn11 inh. bovine thrombin cleavage of Ub4-pepOG, fluorescence polarization. inhibition, % at 20 µM. 1,900 tested, 13% active. AID 602333;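 active means mean inhibition at least 40% at 20 µM, or signal 3 deviations below plate average, so some actives read negative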;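 further: plate controls were thrombin with DMSO for no effect and buffer wells lacking thrombin for full effect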
Target sequence (P00735 whole entry, looked up): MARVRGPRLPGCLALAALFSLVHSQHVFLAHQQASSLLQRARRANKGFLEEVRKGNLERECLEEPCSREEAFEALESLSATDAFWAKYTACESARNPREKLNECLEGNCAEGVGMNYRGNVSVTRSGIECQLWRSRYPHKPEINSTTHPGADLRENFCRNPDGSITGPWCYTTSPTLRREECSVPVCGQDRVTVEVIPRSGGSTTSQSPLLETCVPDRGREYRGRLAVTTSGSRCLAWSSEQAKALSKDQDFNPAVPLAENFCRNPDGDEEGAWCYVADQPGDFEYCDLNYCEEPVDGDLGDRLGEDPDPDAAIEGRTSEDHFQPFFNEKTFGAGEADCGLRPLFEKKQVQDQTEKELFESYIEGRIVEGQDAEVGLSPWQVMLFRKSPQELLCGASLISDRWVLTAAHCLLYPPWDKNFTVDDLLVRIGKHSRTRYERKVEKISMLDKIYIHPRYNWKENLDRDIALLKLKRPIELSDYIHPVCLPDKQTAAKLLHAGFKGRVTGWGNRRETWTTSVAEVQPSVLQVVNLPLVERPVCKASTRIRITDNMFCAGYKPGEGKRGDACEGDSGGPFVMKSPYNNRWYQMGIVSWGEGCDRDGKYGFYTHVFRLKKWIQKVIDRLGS
CSN deneddyl val: validation of inhibitors of human CSN-mediated cullin deneddylation; 540 tested, 62% active; shares compounds with CSN deneddyl inh; inhibition, % at 16.6 µM; Csn5 deneddylation of SCF-Nedd8OG, fluorescence polarization, 90 min; in the data active means inhibition above about 50%;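 further: 0% = DMSO with enzyme and 100% = no enzyme wells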
MMP-2 counter-2: blocks human MMP-2 in a CSN deneddylation counter-screen | shares compounds with CSN deneddyl inh | recombinant MMP-2, FRET substrate fluorescence, 60 min | inhibition, % at 16.6 µM | 540 tested, 33% active | AID 720655;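 active means corrected plate-normalized z-score of 5 or more, or -5 or less, or inhibition of 15% or more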;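 further: plate controls were DMSO wells with enzyme for no effect and buffer wells lacking MMP-2 for full effect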
Thrombin cntr: thrombin (bovine) inhibition, counter-screen for CSN hits; 540 tested, 49% active; bovine thrombin cleavage of Ub4-pepOG, fluorescence polarization; shares compounds with CSN deneddyl inh; inhibition, % at 16.6 µM;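 active means inhibition at or above a set limit, with a fluorescence interference ratio between 0.5 and a set maximum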
* = called active by the depositor; i = inactive; . = no result shown; + = active, no number. Unless noted, no stated cut-off is given here; in the data, active means inhibition above about 40%; inactive means the rest.

SMILES	CSN deneddyl inh	HNF4A DNA FP	TPT1 inh	Rpn11 inh	Rpn11 confirm	MMP-2 counter-1	Thrombin FP	CSN deneddyl val	MMP-2 counter-2	Thrombin cntr
CCSc1ncc(/C=N/Nc2ccccc2)n1C	1	2	-3	-2	.	.	.	.	.	.
Fc1cccc(Cc2c(-c3ccco3)nc3c4ccccc4ccn23)c1	49*	16	.	23	.	.	.	69*	5	20*
CCS(=O)(=O)C1=NN2C(=N)/C(=C\c3ccc(SCc4ccco4)o3)C(=O)N=C2S1	116*	32	.	+	122*	11	49*	-5	14	54*
O=C1C=C(NCc2ccccc2)c2ccccc2C1=O	72*	0	.	21	.	.	.	77*	9	-24
C/C(=N\NC(=O)c1cc(-c2cccc([N+](=O)[O-])c2)n[nH]1)c1ccccc1O	40*	-15	1	38	.	.	.	.	5	1
COc1ccc(C(C#N)CC(=O)c2ccc(OC)c(OCc3ccccc3)c2)cc1OC (centres undefined)	-2	3	.	-5	.	.	.	.	.	.
N=C(N)c1ccc(/C=C/c2ccc(C(=N)N)cc2O)cc1	46*	18	-2	-8	.	.	.	-17	-2	32*
Cc1ccc(CNC(=O)CCn2cc(-c3ccc(C)cc3)nc2CCN)cc1	1	-1	-3	4	.	.	.	.	.	.
N#Cc1c(NC(=O)c2ccc(Br)o2)n(-c2ccccc2)c2nc3ccccc3nc12	39*	88*	13	58*	6	-33	-14	94*	6	2
CCN(CC)CCOC(=O)c1ccc(N/C=C(/C#N)c2nc(-c3cc4ccccc4oc3=O)cs2)cc1	119*	161	.	82*	52*	i	60*	-62	-267*	21*
COc1cc(OC)c(-c2c3cc(O)c(=O)cc-3oc3cc(O)c(O)cc23)cc1OC	81*	-90	5	.	.	.	.	.	+	-84
CCOc1ccc2ccccc2c1C1NC(=O)NC(C)=C1C(=O)OCCOC (centres undefined)	4	2	-4	-2	.	.	.	.	.	.
COc1ccc(/C=C(/C(=O)c2ccc(Cl)cc2Cl)n2cncn2)cc1	4	-2	0	3	.	.	.	.	.	.
CC1=NN(c2nc(N)nc(/C(C#N)=C/c3ccc([N+](=O)[O-])o3)n2)C(C)(C)C1	42*	96*	.	79*	4	12	15	96*	1	12
CN(C)c1ccc2c(=O)cc[nH]c2c1	1	9	.	6	.	.	.	.	.	.
O=C(/C=C/Nc1ccc(Nc2ccccc2)cc1)c1cccs1	37*	57*	.	.	.	.	.	94*	7	-2
Cc1nc2ccc(NC(=O)c3cc(S(=O)(=O)N(C)c4ccccc4)ccc3Cl)cc2s1	7	14	16	35	.	.	.	.	.	.
Oc1ccc(C[C@H]2CNC(=S)N2CC2CCCN2C[C@H](Cc2ccc(O)cc2)N2C[C@H](Cc3ccccc3)N(CC3CCCCC3)C2=S)cc1 (some centres undefined)	5	0	.	-2	.	.	.	.	.	.
COC(=O)CC1C(=O)NCCN1C(=S)Nc1cc(C)cc(C)c1 (centres undefined)	1	4	-3	-3	.	.	.	.	.	.
O=Cc1ccc(N2CCCC2)o1	-1	0	0	1	.	.	.	.	.	.
O=C1CCCC(O)=C1N=Nc1ccc(Cl)c(Cl)c1	0	1	-1	1	.	.	.	.	.	.
COc1cccc(C(=O)CN2C(=O)C(C)(C)Oc3ccc(C(=O)N4CCCCCC4)cc32)c1	0	1	-1	163*	-4	-42	-14	.	.	.
O=C(Nc1nc2ccc(S(=O)(=O)N3CCCCC3)cc2s1)c1ccncc1	1	26	0	11	.	.	.	.	.	.
CN(C)c1ccc2nc3ccc(=O)cc-3sc2c1	55*	-18	.	21	.	.	.	104*	26*	14
CN(C)c1ccc(C=c2c3cc(O)ccc3n3c2cc(-c2ccccc2)[n+]3C)cc1	138*	161	.	168*	177*	109*	155*	-60	100*	68*
SMILES	CSN deneddyl inh	HNF4A DNA FP	TPT1 inh	Rpn11 inh	Rpn11 confirm	MMP-2 counter-1	Thrombin FP	CSN deneddyl val	MMP-2 counter-2	Thrombin cntr
COc1ccc(C=C2NC(=S)NC2=O)cc1	4	2	.	-4	.	.	.	.	.	.
COc1ccc(CC(=O)Nc2cc(S(=O)(=O)Nc3ccc(OC)cc3)ccc2OC)cc1	-6	-2	.	10	.	.	.	.	.	.
COC(=O)[C@]1(C)N[C@H](CN(C)C(=O)c2ccccc2)[C@@H]2C(=O)N(C)C(=O)[C@@H]21	-2	1	.	-2	.	.	.	.	.	.
CCCc1cc(=O)oc2cc(OCC(=O)Nc3ccc(S(N)(=O)=O)cc3)ccc12	104*	-34	1	+	6	67*	-10	-3	46*	32*
COc1cc2sc3cc(NCC[C@@H]4CCCN4C)ccc3c(=O)c2cc1OC	36*	21	.	57*	-4	17	1	109*	8	-15
Cc1cccc(N=C2NC(=O)/C(=C/C=C/c3ccco3)S2)c1C	58*	-18	19	65*	8	47*	10	63*	18*	38*
COc1cc(/C=C2\SC(=Nc3ccc(Cl)c(C(=O)O)c3)NC2=O)c(Br)c(Br)c1O	198*	76*	.	.	.	.	.	29	-101*	-84
CCCc1cc(=O)oc2cc(OCC(=O)NCc3cccs3)ccc12	8	5	-1	0	.	.	.	.	.	.
C=CCOC(=O)c1cc(-c2ccc(/C=C3\C(=O)NC(=O)C(C#N)=C3C)o2)ccc1Cl	43*	-17	.	58*	37	14	31	18*	24*	7
CC(Nc1ccc(Br)cn1)c1cc(Cl)ccc1O (centres undefined)	-6	30	.	73*	6	8	4	.	.	.
